Reference: ChEMBL document CHEMBL5247578, “Effective synthesis of benzimidazoles-imidazo[1,2-a]pyrazine conjugates: A comparative study of mono-and bis-benzimidazoles for antitumor activity” (Eur J Med Chem, 2019)

Key:
[1] = n-Octanol/phosphate buffer partition coefficient, logP of the compound at pH 7.4 incubated for 85 mins by shake-flask method; format: physicochemical
Outline: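 Octanol–water partition by shake-flask: n-octanol with 0.15 M phosphate buffer pH 7.4 at 10:1 volumes. Buffer-phase absorbance read before mixing, then shaken 50 min and centrifuged at 2500 rpm for 35 min. Buffer absorbance read again; P = (Ai−Af)/Af × Vw/Vo.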

MDA-MB-468 = assay: Antiproliferative activity against human MDA-MB-468 cells assessed as cell growth inhibition at 10 uM incubated for 48 hrs by sulforhodamine B assay relative to control; format: functional
Outline: (§1)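 NCI-60 single-dose screen at 10^-5 M. Cells grown in RPMI 1640 with 5% FBS and 2 mM L-glutamine, plated at 5,000–40,000 cells/well, and preincubated 24 h. Drug (DMSO stock) added and incubated 48 h at 37 °C, 5% CO2. Adherent cells fixed with cold TCA, stained with 0.4% SRB in 1% acetic acid, dye solubilized in 10 mM trizma base, A515 read. Percent growth taken against time-zero and untreated control.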

BT-549 = assay: Antiproliferative activity against human BT-549 cells assessed as cell growth inhibition at 10 uM incubated for 48 hrs by sulforhodamine B assay relative to control; format: functional
Outline: (§2)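 Single-dose NCI-60 prescreen at 10^-5 M. Cells in RPMI 1640 with 5% FBS and 2 mM L-glutamine, seeded 5,000–40,000 cells/well with 24 h preincubation, then drug exposure for 48 h at 37 °C under 5% CO2. Growth read by SRB staining of TCA-fixed cells at 515 nm against time-zero and untreated controls. Negative growth values denote cell kill.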

Hs-578T = assay: Antiproliferative activity against human Hs-578T cells assessed as cell growth inhibition at 10 uM incubated for 48 hrs by sulforhodamine B assay relative to control; format: functional; outline: as §1
MCF7 = assay: Antiproliferative activity against human MCF7 cells assessed as cell growth inhibition at 10 uM incubated for 48 hrs by sulforhodamine B assay relative to control; format: functional; outline: as §1
PC-3 = assay: Antiproliferative activity against human PC-3 cells assessed as cell growth inhibition at 10 uM incubated for 48 hrs by sulforhodamine B assay relative to control; format: functional; outline: as §1
SN12C = assay: Antiproliferative activity against human SN12C cells assessed as cell growth inhibition at 10 uM incubated for 48 hrs by sulforhodamine B assay relative to control; format: functional; outline: as §1
RXF 393 = assay: Antiproliferative activity against human RXF 393 cells assessed as cell growth inhibition at 10 uM incubated for 48 hrs by sulforhodamine B assay relative to control; format: functional; outline: as §1
ACHN = assay: Antiproliferative activity against human ACHN cells assessed as cell growth inhibition at 10 uM incubated for 48 hrs by sulforhodamine B assay relative to control; format: functional; outline: as §2
A498 = assay: Antiproliferative activity against human A498 cells assessed as cell growth inhibition at 10 uM incubated for 48 hrs by sulforhodamine B assay relative to control; format: functional; outline: as §2
NCI/ADR-RES = assay: Antiproliferative activity against human NCI/ADR-RES cells assessed as cell growth inhibition at 10 uM incubated for 48 hrs by sulforhodamine B assay relative to control; format: functional; outline: as §1
OVCAR-8 = assay: Antiproliferative activity against human OVCAR-8 cells assessed as cell growth inhibition at 10 uM incubated for 48 hrs by sulforhodamine B assay relative to control; format: functional; outline: as §1
OVCAR-5 = assay: Antiproliferative activity against human OVCAR-5 cells assessed as cell growth inhibition at 10 uM incubated for 48 hrs by sulforhodamine B assay relative to control; format: functional; outline: as §1
OVCAR-3 = assay: Antiproliferative activity against human OVCAR-3 cells assessed as cell growth inhibition at 10 uM incubated for 48 hrs by sulforhodamine B assay relative to control; format: functional; outline: as §1
SK-MEL-5 = assay: Antiproliferative activity against human SK-MEL-5 cells assessed as cell growth inhibition at 10 uM incubated for 48 hrs by sulforhodamine B assay relative to control; format: functional; outline: as §1
SK-MEL-2 = assay: Antiproliferative activity against human SK-MEL-2 cells assessed as cell growth inhibition at 10 uM incubated for 48 hrs by sulforhodamine B assay relative to control; format: functional; outline: as §1
M14 = assay: Antiproliferative activity against human M14 cells assessed as cell growth inhibition at 10 uM incubated for 48 hrs by sulforhodamine B assay relative to control; format: functional; outline: as §1
LOX IMVI = assay: Antiproliferative activity against human LOX IMVI cells assessed as cell growth inhibition at 10 uM incubated for 48 hrs by sulforhodamine B assay relative to control; format: functional; outline: as §1
U-251 = assay: Antiproliferative activity against human U-251 cells assessed as cell growth inhibition at 10 uM incubated for 48 hrs by sulforhodamine B assay relative to control; format: functional; outline: as §1
SNB-75 = assay: Antiproliferative activity against human SNB-75 cells assessed as cell growth inhibition at 10 uM incubated for 48 hrs by sulforhodamine B assay relative to control; format: functional; outline: as §1
SF-539 = assay: Antiproliferative activity against human SF-539 cells assessed as cell growth inhibition at 10 uM incubated for 48 hrs by sulforhodamine B assay relative to control; format: functional; outline: as §1
SF-295 = assay: Antiproliferative activity against human SF-295 cells assessed as cell growth inhibition at 10 uM incubated for 48 hrs by sulforhodamine B assay relative to control; format: functional; outline: as §1
HCT-116 = assay: Antiproliferative activity against human HCT-116 cells assessed as cell growth inhibition at 10 uM incubated for 48 hrs by sulforhodamine B assay relative to control; format: functional
Outline: (§3)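 NCI-60 one-dose prescreen at 10^-5 M. Cells grown in RPMI 1640 with 5% FBS and 2 mM glutamine, preincubated 24 h, then exposed 48 h at 37 °C. Adherent lines TCA-fixed, SRB-stained, A515 read. Growth percent relative to time-zero and control; negative values mean cell kill.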

NCI-H522 = assay: Antiproliferative activity against human NCI-H522 cells assessed as cell growth inhibition at 10 uM incubated for 48 hrs by sulforhodamine B assay relative to control; format: functional; outline: as §1
NCI-H460 = assay: Antiproliferative activity against human NCI-H460 cells assessed as cell growth inhibition at 10 uM incubated for 48 hrs by sulforhodamine B assay relative to control; format: functional; outline: as §1
EKVX = assay: Antiproliferative activity against human EKVX cells assessed as cell growth inhibition at 10 uM incubated for 48 hrs by sulforhodamine B assay relative to control; format: functional; outline: as §3
A549 = assay: Antiproliferative activity against human A549 cells assessed as cell growth inhibition at 10 uM incubated for 48 hrs by sulforhodamine B assay relative to control; format: functional; outline: as §2
RPMI-8226 = assay: Antiproliferative activity against human RPMI-8226 cells assessed as cell growth inhibition at 10 uM incubated for 48 hrs by sulforhodamine B assay relative to control; format: functional; outline: as §1
MOLT-4 = assay: Antiproliferative activity against human MOLT-4 cells assessed as cell growth inhibition at 10 uM incubated for 48 hrs by sulforhodamine B assay relative to control; format: functional; outline: as §1
HL-60 = assay: Antiproliferative activity against human HL-60 cells assessed as cell growth inhibition at 10 uM incubated for 48 hrs by sulforhodamine B assay relative to control; format: functional; outline: as §3
CCRF-CEM = assay: Antiproliferative activity against human CCRF-CEM cells assessed as cell growth inhibition at 10 uM incubated for 48 hrs by sulforhodamine B assay relative to control; format: functional; outline: as §2

Compound | logD at 1.417 h [1] | inhibition at 10 µM (MDA-MB-468) [%] | inhibition at 10 µM (BT-549) [%] | inhibition at 10 µM (Hs-578T) [%] | inhibition at 10 µM (MCF7) [%] | inhibition at 10 µM (PC-3) [%] | inhibition at 10 µM (SN12C) [%] | inhibition at 10 µM (RXF 393) [%] | inhibition at 10 µM (ACHN) [%] | inhibition at 10 µM (A498) [%] | inhibition at 10 µM (NCI/ADR-RES) [%] | inhibition at 10 µM (OVCAR-8) [%] | inhibition at 10 µM (OVCAR-5) [%] | inhibition at 10 µM (OVCAR-3) [%] | inhibition at 10 µM (SK-MEL-5) [%] | inhibition at 10 µM (SK-MEL-2) [%] | inhibition at 10 µM (M14) [%] | inhibition at 10 µM (LOX IMVI) [%] | inhibition at 10 µM (U-251) [%] | inhibition at 10 µM (SNB-75) [%] | also measured
c1cn2cc(-c3ccc4ncn(C5CCCCC5)c4c3)nc(-c3ccc4ncn(C5CCCCC5)c4c3)c2n1 | 1.19 | 31.4 | 38.3 | 43.3 | 45 | 64.2 | 42.7 | 16.8 | 45.1 | 26.2 | 48.8 | 59.5 | 7.18 | 40.4 | 55.7 | 31.7 | 40.6 | 67 | 69 | 25.4 | inhibition at 10 µM (SF-539): 16.7%; inhibition at 10 µM (SF-295): 44%; inhibition at 10 µM (HCT-116): 80.2%; inhibition at 10 µM (NCI-H522): 49.4%; inhibition at 10 µM (NCI-H460): 53%; inhibition at 10 µM (EKVX): 30.8%; inhibition at 10 µM (A549): 57.6%; inhibition at 10 µM (RPMI-8226): 89.1%; inhibition at 10 µM (MOLT-4): 79.1%; inhibition at 10 µM (HL-60): 51%; inhibition at 10 µM (CCRF-CEM): 78.5%
c1ccc(Cn2cnc3ccc(-c4nc(-c5ccc6c(c5)ncn6C5CCCCC5)cn5ccnc45)cc32)cc1 | 1.61 | -35.7 | -44.7 | 99.6 | 98 | -39.5 | -35.4 | -76.9 | 80.1 | -71.8 | 99.5 | 97.5 | -29 | -35.7 | -84 | -36.7 | -4.44 | -87 | -22.8 | -67.4 | inhibition at 10 µM (SF-539): -77.6%; inhibition at 10 µM (SF-295): -81.3%; inhibition at 10 µM (HCT-116): -75.8%; inhibition at 10 µM (NCI-H522): -35.2%; inhibition at 10 µM (NCI-H460): -20.3%; inhibition at 10 µM (EKVX): -12.2%; inhibition at 10 µM (A549): -5.05%; inhibition at 10 µM (RPMI-8226): -41.2%; inhibition at 10 µM (MOLT-4): 95.6%; inhibition at 10 µM (HL-60): -20.8%; inhibition at 10 µM (CCRF-CEM): 94.4%
c1ccc(-c2cn3ccnc3c(-c3ccc4ncn(C5CCCCC5)c4c3)n2)cc1 | 1.74 | 54.4 | 57.1 | 23.8 | 38 | 92 | 28.8 | 45 | 35.9 | 26.1 | 50.5 | 63.9 | 7.87 | 41.8 | 36.5 | 16.5 | 38.2 | 39.6 | 37.3 | 44.4 | inhibition at 10 µM (SF-539): 27.8%; inhibition at 10 µM (SF-295): 39.8%; inhibition at 10 µM (HCT-116): 59.5%; inhibition at 10 µM (NCI-H522): 58.1%; inhibition at 10 µM (NCI-H460): 37.8%; inhibition at 10 µM (EKVX): 24.2%; inhibition at 10 µM (A549): 33.3%; inhibition at 10 µM (RPMI-8226): 85.7%; inhibition at 10 µM (MOLT-4): 67.7%; inhibition at 10 µM (HL-60): 67.1%; inhibition at 10 µM (CCRF-CEM): 81.2%
c1cn2cc(-c3ccc4c(c3)ncn4C3CCCCC3)nc(-c3ccc4ncn(C5CCCCC5)c4c3)c2n1 | 1.9 | 14.9 | 27.7 | 23.6 | 19.1 | 45 | 20.5 | 37.4 | 5.48 | 16.3 | 27 | 42.6 | 1.44 | 3.05 | 36.8 | 13.7 | 6.98 | 25.9 | 38.7 | 24.8 | inhibition at 10 µM (SF-539): 35.7%; inhibition at 10 µM (SF-295): 50.6%; inhibition at 10 µM (HCT-116): 29.1%; inhibition at 10 µM (NCI-H522): 28.5%; inhibition at 10 µM (NCI-H460): 11.9%; inhibition at 10 µM (EKVX): 60.2%; inhibition at 10 µM (A549): 25.3%; inhibition at 10 µM (RPMI-8226): 70.8%; inhibition at 10 µM (MOLT-4): 56.9%; inhibition at 10 µM (HL-60): 30%; inhibition at 10 µM (CCRF-CEM): 46.1%
COc1ccc(-c2cn3ccnc3c(-c3ccc4ncn(C5CCCCC5)c4c3)n2)cc1 | 1.41 | 97.4 | 68.9 | 80 | 80.2 | 95.2 | 63.6 | -8.48 | 61 | -12.3 | 87.2 | 71.2 | 58.8 | -26.5 | 92.3 | 94.3 | 89.2 | 69.6 | 80.9 | -26.3 | inhibition at 10 µM (SF-539): -43.4%; inhibition at 10 µM (SF-295): 92.5%; inhibition at 10 µM (HCT-116): 91.3%; inhibition at 10 µM (NCI-H522): -20.9%; inhibition at 10 µM (NCI-H460): 91.1%; inhibition at 10 µM (EKVX): 56.6%; inhibition at 10 µM (A549): 68.6%; inhibition at 10 µM (RPMI-8226): 95.6%; inhibition at 10 µM (MOLT-4): 82.8%; inhibition at 10 µM (HL-60): 98.6%; inhibition at 10 µM (CCRF-CEM): 93.3%
